According to the RNAGym collection of RNA variant scans (doi:10.1126/science.aae0568):
Fewer inactive variants are shown than the library holds.

B1: tRNA (parent)
chain: GUUCCGUUGGCGUAAUGGUAACGCGUCUCCCUCCUAAGGAGAAGACUGCGGGUUCGAGUCCCGUACGGAACG

Variants of: B1
Assay: yeast fitness relative to wild type (ratio to wild type); higher = fitter; tRNA-Arg(CCU), competitive growth, 37 C, YPD
Summary of the method: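 The tRNA-Arg(CCU) gene variants were made by chemical synthesis with a 3% per-site mutation rate at 69 sites and inserted at the native genomic locus of Saccharomyces cerevisiae. After pooling, the strains were competed in YPD at 37°C for 24 hours in six parallel replicates. Gene amplicons from the start population and each end population were read by 100-nucleotide paired-end sequencing, and Darwinian fitness relative to wild type was taken from genotype frequency changes. Genotypes needed ≥ 100 starting reads, and estimates < 0.5 were set to 0.5.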
In the case of GUUCCGUUGGCGUAAUGGUUAUGUGUCUCCCUCCUAAGGAGAAGACUGCGGGUUCGAGUCCCGUACGGAACG, the yeast fitness is reported as at most 0.5.
For GUUCCGUUGGCGUAAUGGUGACGCGUCUCCCUCCUAAGGAGAAGACUGCGGGUUCGAGUCCCGUACGAAACG, the yeast fitness was 0.917.
In the case of GUUCCGUUGGCGUAAUGGUUAUGCGUCUCCCUACUAAGGAGAAGACUGCGGGUUCGAGUCCCGUAAGGAACG, the yeast fitness is reported as at most 0.5.
Variant GUUCCGUUGGCGUAAUGGUUACGCGUCUCCCUCCUAAGGGGGAGACUGCAGGUUCGAGUCCCGUACGGAACG has a yeast fitness of at most 0.5.
GUUCCGUUGGCGUAAUGGUGACGCGUCUCCCUCCCAAGGAGAAGACUGCGGGUUCGAGUCCCAUACGGAUCG gave a yeast fitness of at most 0.5.
In the case of GUUCCGUUGGCGUAAUGGUGACGCGCCUCCCUCCUAAGGAGAAGACUGCGGGUUCGAGUCCCGUCCGGAACG, the yeast fitness is reported as 0.704.
Work on GUUCCGUUGGCGUAAUGGUUACGCGUCUCCCUCCUGAGGAGAAGACUGCGGGUUGGAGUCCCGUACGGAACG yielded a yeast fitness of 0.579.
GUUCCGUUGGCGUAAUGGUGACGCGUCUCCCUCCGAAGGAGAAGACUGCGGGUUCGAGUCCCGUUCGGAACG gave a yeast fitness of at most 0.5.
For GUUCCGUUGGCGUAAUGGUUACGCGUCUCCCUCCUGAGGAGAAGACUGCGGGUUCGAGUCCCGUACGGAUCG, the yeast fitness was 0.626.
For GUUCCGUUGGCGUAAUGGUUUCGCGUCUCCGUCCUAAGGAGAAGACUGCGGGUUAGAGUCCCGUAUGGAACG, the yeast fitness was at most 0.5.
Variant GUUCCGUUGGCGUAAUGGUUACGCGUCUCCCUCCUAAGGAGAUGACUGAGGGUUCGACUCCCGUACGGAACG has a yeast fitness of 0.535.
GUUCCGUUGGCGUAAUGGUUAGGCGUCUCCCUCCUAAGGGGAAGACUGCGGGUUCGAGUCCCGUACGGAUCG gave a yeast fitness of at most 0.5.
In the case of GUUCCGUUGGCGUAAUGGUUCCGCGUCUCCCUCCUAAGGAGAAGACUGCGGGUUCGAGUCCCGUACGGAACG, the yeast fitness is reported as 0.651.
GUUCCGUUGGCGUAAUGGUUGCGCGUCUCCCUCCUAAGGAGAAGACUGCGGGUUCGAGUCCCGUACGGAACG gave a yeast fitness of 0.947.
Variant GUUCCGUUGGCGUAAUGGUUACGCGUCUCCCUCCUAAGGAGCAGACUGCGGGUUCGAGUCCCGUACGGAACG has a yeast fitness of 0.648.
With GUUCCGUUGGCGUAAUGGUUAGGCGUCUCCCUCCUAAGGGGAAGACUGCGGGUUCGAGUCCCGUACGGAACG the yeast fitness was 0.745.
GUUCCGUUGGCGUAAUGGUUACGCGUCUCCCUCCUAAGGAGAGGACUGCGGGUUCGAGUCCCGUACGGAUCG gave a yeast fitness of 0.661.
GUUCCGUUGGCGUAAUGGUUACGCGUCUCCCUCCUAAGGAGAUGACUGAGGGUUCGAGUCCCGUACGAAACG gave a yeast fitness of at most 0.5.
GUUCCGUUGGCGUAAUGGUGACGCGUCUCCCUCCUAAGGAGAAGACCGCGGGUGCGAGUCCCGUAGGGAACG showed a yeast fitness of at most 0.5.
GUUCCGUUGGCGUAAUGGUUACGCGUCUCCCUCCUAUGGAGAAGACUGCGGGUUUGAGUCCCGUACGGAACG gave a yeast fitness of at most 0.5.
GUUCCGUUGGCGUAAUGGUGACGCGUCUCCCUCCUAAGGAGAAGACAGCGGGAUCGAGUCCCGUACGGAACG gave a yeast fitness of at most 0.5.
GUUCCGUUGGCGUAAUGGUUACGCGUCUCCCUCCUAAGGAGAAGACUGCGGGUUCGAGUCCCGUACGGACCG showed a yeast fitness of 0.977.
In the case of GUUCCGUUGGCGUAAUGGUUAGGCGUCUCCCUCCUAAGGAGAAGACUGCGGGUUCGAGUACCGUACGGAACG, the yeast fitness is reported as at most 0.5.
Variant GUUCCGUUGGCGUAAUGGUGACGCGCCUCCCUCCUAAGAAGAAGACUGCAGGUUCGAGUCCCGUACGGAACG has a yeast fitness of at most 0.5.
In the case of GUUCCGUUGGCGUAAUGGUGACGCGACUCCCUCCUAAGGAGAAGACUGCGGGUUCGAGUCCCAUACGGAACG, the yeast fitness is reported as 0.613.
GUUCCGUUGGCGUAAUGGUGACGCGUCUCCCUCCUAAGGAGAAGACCGCGGGUUCGAUUCCCGUUCGGAACG showed a yeast fitness of at most 0.5.
Work on GUUCCGUUGGCGUAAUGGUUACGCGUCUCCCUCCUAAGGUGAAGACUGCGGGUUCGAGACCCGUACGGAACG yielded a yeast fitness of at most 0.5.
For GUUCCGUUGGCGUAAUGGUGACGCGUCUCCCUCCAAGGGAGAUGCCUGCGGGUUCGAGUCCCGUACGGAACG, the yeast fitness was at most 0.5.
Variant GUUCCGUUGGCGUAAUGGUUACGCGUCUCCCUCCUAAGGAGGAGACUGCGGGUUCGAGUCCCGUGCGGAACG has a yeast fitness of 0.689.
Work on GUUCCGUUGGCGUAAUGGUGACGCGUCACGCUCCUAAGGAGAAGACUGCGGGUUCGAGCCCCGUACGGAACG yielded a yeast fitness of at most 0.5.
GUUCCGUUGGCGUAAUGGUUACGCGUCUCCCUCCUAAGGAGAAGCCUGCGGGUUCGAGUCCCGUCCGGAACG gave a yeast fitness of 0.63.
GUUCCGUUGGCGUAAUGGUGACGCGUCUCCCUCCUAAGGAGAAGACUGCGGGCUCGAGUCCCGUACGGAACG showed a yeast fitness of 0.682.
GUUCCGUUGGCGUAAUGGUUACGCGUCUCCCUCCUACGGAGAAGACUGCGGGAUCGAGUCCCGUACGGAACG showed a yeast fitness of 0.682.
Work on GUUCCGUUGGCGUAAUGGUUACGCGUCUCCCUCCUAAGGAGUAGACUGCGGGUUCGAGUCUCGUAUGGAACG yielded a yeast fitness of at most 0.5.
GUUCCGUUGGCGUAAUGGUGACGCGUCUCCCUCCUAAGGAGAAGACUGCGGGCUAGAGUCCCGUACGGAACG showed a yeast fitness of at most 0.5.
For GUUCCGUUGGCGUAAUGGUUACGCGUCUCCCUCCUAAGGAGAUGACUGCGGGUUAGAGUCCCGAACGGAACG, the yeast fitness was at most 0.5.
Work on GUUCCGUUGGCGUAAUGGUUACGCGUCUCCCUCCUAAGGAGAAGGCUGCAGAUUCGAGUCCCGUACGGAACG yielded a yeast fitness of 0.602.
